One assay has as its target T1, B2 bradykinin receptor (Homo sapiens, UniProt P30411).
T1 sequence (P30411 whole entry): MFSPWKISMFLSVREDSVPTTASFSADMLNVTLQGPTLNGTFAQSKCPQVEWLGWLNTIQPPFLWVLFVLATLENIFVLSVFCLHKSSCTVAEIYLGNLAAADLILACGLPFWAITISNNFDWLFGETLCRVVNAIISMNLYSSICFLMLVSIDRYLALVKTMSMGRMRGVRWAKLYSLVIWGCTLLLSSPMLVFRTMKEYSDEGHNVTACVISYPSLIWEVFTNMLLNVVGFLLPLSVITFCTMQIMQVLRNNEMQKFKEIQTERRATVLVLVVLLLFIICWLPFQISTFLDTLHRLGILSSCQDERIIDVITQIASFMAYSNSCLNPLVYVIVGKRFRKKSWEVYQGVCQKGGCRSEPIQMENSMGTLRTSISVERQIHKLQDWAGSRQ
As to the kind of experiment: Binding affinity towards human cloned Bradykinin receptor B2 expressed in CHO cells by [3H]bradykinin displacement. The assay is classed as cell-based. In short, it runs like this:
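Membranes from stably transfected CHO cells, scraped into 20 mM TES (pH 6.8) with 1 mM 1,10-phenanthroline, 140 μg/mL bacitracin and 0.1% BSA, then pelleted at 40000g for 15 min. Filtered through PEI-soaked GF/B filters and counted by scintillation. Means of ≥3 experiments in duplicate.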

For assay [1], the species on record is Homo sapiens. As to the kind of experiment: Ability of Compound (Agonist) to contract isolated human umbilical vein in absence of inhibitor. It is filed as functional.
Assay [2] is filed under the species Homo sapiens. The experiment in a line: (§1) Ability of Compound (Agonist) to contract isolated human umbilical vein in presence of inhibitor. The assay is classed as functional.
Assay [3] is filed under the species Homo sapiens. The description is as §1. The assay is classed as functional, organism-based. Conditions: read-out: pA2 (converted).

Residues, ends and D or L forms follow the SMILES beside them.

Usually Ki stands for a dissociation constant, usually derived from enzyme kinetics or from competition with a known ligand. High values mean a looser hold on the target, low ones a stronger hold on the target. Compound `NC(N)=NCCC[C@@H](N)C(=O)N[C@@H](CCCN=C(N)N)C(=O)N1CCC[C@H]1C(=O)N1CC(O)C[C@H]1C(=O)NCC(=O)N[C@@H](Cc1cccs1)C(=O)N[C@@H](CO)C(=O)N[C@@H]1CCc2cccc3c2N(C1=O)[C@@H](C(=O)N[C@H](CCCN=C(N)N)C(=O)O)C3` (some centres not stated) displayed a Ki on B2 bradykinin receptor (cho) of 140 nM. That is a sub-micromolar value.

As to `NC(N)=NCCC[C@@H](N)C(=O)N[C@@H](CCCN=C(N)N)C(=O)N1CCC[C@H]1C(=O)N1CC(O)C[C@H]1C(=O)NCC(=O)N[C@@H](Cc1cccs1)C(=O)N[C@@H](CO)C(=O)N[C@H]1CCc2cccc3c2N(C1=O)[C@@H](C(=O)N[C@H](CCCN=C(N)N)C(=O)O)C3` (some centres not stated), the Ki on B2 bradykinin receptor (cho) was determined as 160 nM.

On to `Cc1ccc2c(c1)SC[C@@H](NC(=O)[C@H](CO)NC(=O)[C@H](Cc1cccs1)NC(=O)CNC(=O)[C@@H]1C[C@@H](O)CN1C(=O)[C@@H]1CCCN1C(=O)[C@H](CCCNC(=N)N)NC(=O)[C@H](N)CCCNC(=N)N)C(=O)N2CC(=O)N[C@@H](CCCNC(=N)N)C(=O)O` [listing 1 of 2 here], for which the inhibition constant (Ki) at B2 bradykinin receptor was determined as 6 nM.

On to `Cc1ccc2c(c1)SC[C@@H](NC(=O)[C@H](CO)NC(=O)[C@H](Cc1cccs1)NC(=O)CNC(=O)[C@@H]1C[C@@H](O)CN1C(=O)[C@@H]1CCCN1C(=O)[C@H](CCCNC(=N)N)NC(=O)[C@H](N)CCCNC(=N)N)C(=O)N2CC(=O)N[C@@H](CCCNC(=N)N)C(=O)O` [listing 2 of 2 here], for which the pD2 was determined as 7.3 in the assay filed under Homo sapiens [1] and 7.4 in the assay listed under Homo sapiens [2].

Compound `NC(N)=NCCC[C@@H](N)C(=O)N[C@@H](CCCN=C(N)N)C(=O)N1CCC[C@H]1C(=O)N1CC(O)C[C@H]1C(=O)NCC(=O)N[C@@H](Cc1cccs1)C(=O)N[C@@H](CO)C(=O)N[C@@H]1CCN([C@@H](Cc2ccccc2)C(=O)N[C@@H](CCCN=C(N)N)C(=O)O)C1=O` (some centres not stated) returned a Ki at B2 bradykinin receptor of 2070 nM.

Consider `NC(N)=NCCC[C@@H](N)C(=O)N[C@@H](CCCN=C(N)N)C(=O)N1CCC[C@H]1C(=O)N1CC(O)C[C@H]1C(=O)NCC(=O)N[C@@H](Cc1cccs1)C(=O)N[C@@H](CO)C(=O)N[C@]1(Cc2ccccc2)C(=O)C(Cc2ccccc2)N(CC(=O)N[C@@H](CCCN=C(N)N)C(=O)O)C1=O` (some centres not stated), for which the affinity at B2 bradykinin receptor, expressed as Ki, was 14 nM.

Regarding `N=C(N)NCCC[C@@H](N)C(=O)N[C@@H](CCCNC(=N)N)C(=O)N1CCC[C@H]1C(=O)N1C[C@H](O)C[C@H]1C(=O)NCC(=O)N[C@@H](Cc1cccs1)C(=O)N[C@@H](CO)C(=O)N[C@@H]1COc2ccccc2N(CC(=O)N[C@@H](CCCNC(=N)N)C(=O)O)C1=O` [listing 1 of 2 here], the Ki on B2 bradykinin receptor stood at 2.5 nM.

As for `N=C(N)NCCC[C@@H](N)C(=O)N[C@@H](CCCNC(=N)N)C(=O)N1CCC[C@H]1C(=O)N1C[C@H](O)C[C@H]1C(=O)NCC(=O)N[C@@H](Cc1cccs1)C(=O)N[C@@H](CO)C(=O)N[C@@H]1COc2ccccc2N(CC(=O)N[C@@H](CCCNC(=N)N)C(=O)O)C1=O` [listing 2 of 2 here], in the assay listed under Homo sapiens [1], the pD2 was 5.1.

Take `N=C(N)NCCC[C@@H](N)C(=O)N[C@@H](CCCNC(=N)N)C(=O)N1CCC[C@H]1C(=O)N1CC(O)C[C@H]1C(=O)NCC(=O)N[C@@H](Cc1cccs1)C(=O)N[C@@H](CO)C(=O)N[C@H]1CCCN(CC(=O)N[C@@H](CCCNC(=N)N)C(=O)O)C1=O` (some centres not stated): affinity at B2 bradykinin receptor was put at a Ki of 18600 nM. This lies in the double-digit micromolar range.

`N=C(N)NCCC[C@@H](N)C(=O)N[C@@H](CCCNC(=N)N)C(=O)N1CCC[C@H]1C(=O)N1CC(O)C[C@H]1C(=O)NCC(=O)N[C@@H](Cc1cccs1)C(=O)N[C@@H](CO)C(=O)N[C@H]1CCCCN(CC(=O)N[C@@H](CCCNC(=N)N)C(=O)O)C1=O` (some centres not stated) displayed a Ki on B2 bradykinin receptor of 520 nM.

At B2 bradykinin receptor, `N=C(N)NCCC[C@@H](N)C(=O)N[C@@H](CCCNC(=N)N)C(=O)N1CCC[C@H]1C(=O)N1CC(O)C[C@H]1C(=O)NCC(=O)N[C@@H](Cc1cccs1)C(=O)N[C@@H](CO)C(=O)N[C@@H]1CCN(CC(=O)N[C@@H](CCCNC(=N)N)C(=O)O)C1=O` (some centres not stated) registered a Ki of 4900 nM.

The compound `NC(N)=NCCC[C@@H](N)C(=O)N[C@@H](CCCN=C(N)N)C(=O)N1CCC[C@H]1C(=O)N1CC(O)C[C@H]1C(=O)NCC(=O)N[C@@H](Cc1cccs1)C(=O)N[C@@H](CO)C(=O)N[C@@H]1CCCCN(CC(=O)N[C@@H](CCCN=C(N)N)C(=O)O)C1=O` (some centres not stated) displayed an inhibitory constant (Ki) at B2 bradykinin receptor of 770 nM.

Compound `N=C(N)NCCC[C@@H](N)C(=O)N[C@@H](CCCNC(=N)N)C(=O)N1CCC[C@H]1C(=O)N1C[C@H](O)C[C@H]1C(=O)NCC(=O)N[C@@H](Cc1cccs1)C(=O)N[C@@H](CO)C(=O)N[C@@H]1CSc2ccccc2N(CC(=O)N[C@@H](CCCNC(=N)N)C(=O)O)C1=O` [listing 1 of 2 here] returned an inhibition constant Ki at B2 bradykinin receptor of 0.7 nM.

As to `N=C(N)NCCC[C@@H](N)C(=O)N[C@@H](CCCNC(=N)N)C(=O)N1CCC[C@H]1C(=O)N1C[C@H](O)C[C@H]1C(=O)NCC(=O)N[C@@H](Cc1cccs1)C(=O)N[C@@H](CO)C(=O)N[C@@H]1CSc2ccccc2N(CC(=O)N[C@@H](CCCNC(=N)N)C(=O)O)C1=O` [listing 2 of 2 here], the pD2 in the assay filed under Homo sapiens [1] amounted to 6.7; in the assay listed under Homo sapiens [2], 6.8.

For the compound `N=C(N)NCCC[C@@H](N)C(=O)N[C@@H](CCCNC(=N)N)C(=O)N1CCC[C@H]1C(=O)N1CC(O)C[C@H]1C(=O)NCC(=O)N[C@@H](Cc1cccs1)C(=O)N[C@@H](CO)C(=O)N[C@H]1CCN(CC(=O)N[C@@H](CCCNC(=N)N)C(=O)O)C1=O` (some centres not stated), the affinity at B2 bradykinin receptor corresponds to a Ki of 1030 nM.

`N=C(N)NCCC[C@H](NC(=O)CN1C(=O)[C@H](NC(=O)[C@H](CO)NC(=O)[C@H](Cc2cccs2)NC(=O)CNC(=O)[C@@H]2C[C@@H](O)CN2C(=O)[C@@H]2CCCN2C(=O)[C@H](CCCNC(=N)N)NC(=O)[C@@H](N)CCCCN)CSc2ccccc21)C(=O)O` [listing 1 of 2 here] showed a Ki at B2 bradykinin receptor of 0.07 nM.

In the case of `N=C(N)NCCC[C@H](NC(=O)CN1C(=O)[C@H](NC(=O)[C@H](CO)NC(=O)[C@H](Cc2cccs2)NC(=O)CNC(=O)[C@@H]2C[C@@H](O)CN2C(=O)[C@@H]2CCCN2C(=O)[C@H](CCCNC(=N)N)NC(=O)[C@@H](N)CCCCN)CSc2ccccc21)C(=O)O` [listing 2 of 2 here], the pD2 is reported as 7 in the assay listed under Homo sapiens [1] and 7.1 in the assay listed under Homo sapiens [2].

On to `COc1ccc(C[C@@H](CN[C@@H](CCCN=C(N)N)C(=O)O)NC(=O)[C@@H]2CCCN2C(=O)[C@H](CO)NC(=O)[C@H](Cc2cccs2)NC(=O)CNC(=O)[C@@H]2C[C@@H](O)CN2C(=O)[C@@H]2CCCN2C(=O)[C@@H](N)CCCN=C(N)N)cc1` (HELM PEPTIDE1{R.P.[Hyp].G.[O=C([C@H](Cc1cccs1)N[*:1])[*:2]].S.P.[COc1ccc(C[C@@H](CN[C@@H](CCCN=C(N)N)C(=O)O)N[*:1])cc1]}$$$$V2.0), for which the results for the pD2 in the assay listed under Homo sapiens [1] and in the assay filed under Homo sapiens [2] were 6.9 and 7.1, respectively.

As to `NC(N)=NCCC[C@@H](N)C(=O)N[C@@H](CCCN=C(N)N)C(=O)N1CCC[C@H]1C(=O)N1C[C@H](O)C[C@H]1C(=O)NCC(=O)N[C@@H](Cc1cccs1)C(=O)N[C@@H](CO)C(=O)NC1N=C(c2ccccc2)c2ccccc2N(CC(=O)N[C@@H](CCCN=C(N)N)C(=O)O)C1=O` (stereo in doubt; 34), at B2 bradykinin receptor (cho), the inhibition constant (Ki) is 86 nM.

For the compound `NC(N)=NCCC[C@@H](N)C(=O)N[C@@H](CCCN=C(N)N)C(=O)N1CCC[C@H]1C(=O)N1C[C@H](O)C[C@H]1C(=O)NCC(=O)N[C@@H](Cc1cccs1)C(=O)N[C@@H](CO)C(=O)NC1N=C(c2ccccc2)c2ccccc2N(CC(=O)N[C@@H](CCCN=C(N)N)C(=O)O)C1=O` (stereo in doubt; 35), on B2 bradykinin receptor (cho), the inhibition constant Ki came to 1040 nM. This Ki is about 12-fold higher than that of the compound before.

For the compound `N=C(N)NCCC[C@@H](N)C(=O)N[C@@H](CCCNC(=N)N)C(=O)N1CCC[C@H]1C(=O)N1C[C@H](O)C[C@H]1C(=O)NCC(=O)N[C@@H](Cc1cccs1)C(=O)N[C@@H](CO)C(=O)N1Cc2ccccc2C[C@@H]1C(=O)N1[C@H](C(=O)N[C@@H](CCCNC(=N)N)C(=O)O)C[C@@H]2CCCC[C@@H]21` [ICATIBANT], in the assay listed under Homo sapiens [3], the Kb was 6.31 nM.

Take H-RPPGFSPFR-OH [BRADYKININ]: the pD2 in the assay listed under Homo sapiens [1] is listed as 7.4; in the assay filed under Homo sapiens [2], 7.9.

(Values after ChEMBL document CHEMBL1132436 (J Med Chem, 1999).)
